# SENP8 block-1 = blocks human SENP8 cleavage of Nedd8 substrate; Q96LD8; recombinant SENP8, Nedd8 substrate fluorescence; inhibition, % at 20 µM; hit rate 0.64% among 360,000; in the data active means inhibition mostly above about 40%, no sharp cut-off; inactive means mostly below about 27%
# SENP8 block-2 = SENP8 protease inhibition | Q96LD8 | purified SENP8, Z-RLRGG-aminoluciferin cleavage, luminescence | inhibition, % at 10 µM | hit rate 1.2% among 330,000; in the data active means inhibition above about 50%
# NRP1-CendR mod = modulators of CendR peptide binding to human neuropilin-1. hit rate 0.85% among 360,000. O14786. inhibition, % at 25 µM. AID 602438. FAM-RPARPAR peptide binding to NRP-1, fluorescence polarization;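 active means inhibition or corrected inhibition above about 18%, plus a signal ratio from 0.5 to 1.5, limit read from the data, passing the limit was not always enough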
# SENP7 inh = inhibitors of human SENP7 protease. inhibition, % at 5 µM. recombinant SENP7, Z-RLRGG-aminoluciferin luminescence, 40 min. AID 434973. hit rate 1.5% among 330,000. Q9BQF6;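 active means inhibition above about 50% at the single test dose, limit read from the data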;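 further: plate controls were DMSO with enzyme for no effect and no enzyme buffer wells for full effect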
# SENP6 block = inhibitors of human SENP6 protease; Q9GZR1; inhibition, % at 10 µM; hit rate 1.8% among 330,000; Recombinant SENP6 catalytic domain, aminoluciferin luminescence;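 active means inhibition above about 50% at the single tested dose, limit read from the data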;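 further: plate controls were DMSO wells with enzyme for no effect and DMSO wells lacking enzyme for full effect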
# Target sequence (Q9GZR1 628-1112 limits assumed): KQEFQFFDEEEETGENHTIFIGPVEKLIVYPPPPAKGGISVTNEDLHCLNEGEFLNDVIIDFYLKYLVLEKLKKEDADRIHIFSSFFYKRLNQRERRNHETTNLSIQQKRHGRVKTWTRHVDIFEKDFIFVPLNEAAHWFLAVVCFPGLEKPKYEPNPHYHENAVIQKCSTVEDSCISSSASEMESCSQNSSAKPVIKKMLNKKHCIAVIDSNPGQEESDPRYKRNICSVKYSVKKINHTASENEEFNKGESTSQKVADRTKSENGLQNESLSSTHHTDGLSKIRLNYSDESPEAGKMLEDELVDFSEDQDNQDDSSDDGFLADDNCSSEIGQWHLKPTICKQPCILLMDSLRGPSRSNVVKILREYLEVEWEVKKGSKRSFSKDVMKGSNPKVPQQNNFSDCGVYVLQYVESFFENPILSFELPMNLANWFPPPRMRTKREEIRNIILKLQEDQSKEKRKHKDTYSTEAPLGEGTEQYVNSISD
# SENP1 inh = SENP1 (human) catalytic domain inhibition | Q9P0U3 | recombinant SENP1 catalytic domain, CyPet-SUMO1-YPet FRET cleavage | inhibition, % at 10 µM | hit rate 0.21% among 360,000 | AID 624204;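 active means inhibition at least 30% at 10 µM, raw YFP signal under a set limit, fluorescence ratio 0.5 to 1.5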;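 further: 0% = enzyme with DMSO and 100% = no enzyme wells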
#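 Assay system: hSENP1 catalytic domain, recombinant. Amount: SENP1 enzyme, 20 pM final. Schedule: 50 min reaction, RT, dark. Technique: FRET, CFP and YFP emission. Control set: no-enzyme wells low, DMSO-plus-enzyme wells high control.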
# SENP8 confirm = confirmation of human SENP8 protease inhibitors. shares compounds with SENP7 inh. Recombinant SENP8, Z-RLRGG-aminoluciferin luminescence, 60 min. inhibition, % at 12.5 µM. hit rate 40% among 6,200. AID 488912;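 active means mean inhibition across replicates above about 50%, limit read from the data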
# SENP6 conf = human SENP6 inhibition, confirmed. shares compounds with SENP7 inh. recombinant SENP6, Z-RLRGG-aminoluciferin luminescence. inhibition, % at 12.5 µM. hit rate 58% among 6,200. AID 488915
# SENP7 conf = confirmation of human SENP7 protease inhibitors | recombinant SENP7, Z-RLRGG-aminoluciferin luminescence, 40 min | shares compounds with SENP7 inh | hit rate 69% among 6,200 | inhibition, % at 12.5 µM
# Casp3 select = inhibits human caspase-3 in SENP selectivity test | shares compounds with SENP7 inh | purified caspase-3, Z-DEVD-aminoluciferin luminescence, 60 min | inhibition, % at 12.5 µM | hit rate 60% among 6,200 | AID 488918;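 active means mean inhibition above about 50%, limit read from the data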;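 further: plate controls were enzyme with DMSO for no effect and wells without caspase-3 for full effect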
# Target sequence (P42574 28-227 limits assumed): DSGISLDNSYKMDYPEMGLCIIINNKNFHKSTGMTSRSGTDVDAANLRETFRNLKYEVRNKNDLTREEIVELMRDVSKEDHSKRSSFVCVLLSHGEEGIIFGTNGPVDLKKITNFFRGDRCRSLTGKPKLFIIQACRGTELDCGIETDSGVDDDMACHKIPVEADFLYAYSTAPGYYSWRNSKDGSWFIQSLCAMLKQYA
# Luc interf = luminescence interference (SENP counter-screen); shares compounds with SENP7 inh; Pre-incubated SENP8/Z-RLRGG-aminoluciferin, luciferase luminescence interference; inhibition, % at 12.5 µM; hit rate 39% among 6,200; AID 488919;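 active means mean inhibition above about 50% when retested at one dose, limit read from the data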;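 further: plate controls were DMSO wells with completed reaction for no effect and substrate without enzyme for full effect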
# * hit, by the source's call; i = inactive; x = no result shown. Rows were chosen to be rich in hits. Some 3.3% of all compounds tested hit in one or more screens of this group.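 How the source made its calls, unless noted: active means mean inhibition above about 50% in the one-dose retest (limit read from the data); inactive means the rest.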
SMILES,SENP8 block-1,SENP8 block-2,NRP1-CendR mod,SENP7 inh,SENP6 block,SENP1 inh,SENP8 confirm,SENP6 conf,SENP7 conf,Casp3 select,Luc interf
COc1cccc(-c2nc(-c3cccs3)no2)c1,24.1,82.9*,0.9,91.8*,90.0*,0.3,13.3,87.2*,97.5*,69.9*,62.4*
Cc1[nH]n(-c2cccc(Cl)c2)c(=O)c1C=NCc1ccco1,13.1,23.3,3.3,23.3,52.5*,2.1,-6.2,-7.5,16.4,7.9,16.8
Cc1ccccc1-c1nc2sc(-c3ccccc3)cc2c(=O)o1,-40.6,36.9,-2.6,84.5*,80.0*,-19.1,-20.9,-10.2,-7.0,9.2,-5.4
CCc1ccc(CCC(=O)Nc2nccs2)o1,7.1,0.1,10.0,2.7,4.0,-0.8,x,x,x,x,x
COc1cc(OC)cc(C(=O)Nc2ccc3c(c2)OCCO3)c1,14.5,92.1*,0.3,95.7*,98.4*,-0.5,-3.8,95.4*,101.8*,96.3*,95.0*
CCOc1ccc(N2C(N)=NC(N)=NC2(C)C)cc1,7.1,-3.0,-2.9,-18.1,-1.3,2.5,x,x,x,x,x
COc1ccc(C(=O)COC(=O)c2ccco2)cc1,11.9,50.4*,-2.7,54.9*,72.4*,0.4,62.1*,61.5*,85.8*,85.1*,70.9*
Nc1ccc(-c2nc3ccccc3[nH]2)cc1,-413.7,48.5,-6.4,64.8*,69.7*,3.1,49.1,46.8,82.6*,81.8*,66.0*
O=C(Nc1cc(S(=O)(=O)N2CCOCC2)ccc1Cl)c1ccncc1,3.7,0.2,0.2,5.1,18.0,1.2,x,x,x,x,x
COc1cccc(C(=O)Nc2nnc(-c3ccccc3)s2)c1OC,-214.4,57.1*,-6.0,55.4*,78.9*,-0.9,45.6,39.2,64.5*,61.2*,46.2
CCN(CC)C(=O)C(c1ccccc1)S(=O)(=O)N1CCOCC1 (configuration not stated),13.1,x,-5.6,x,x,3.5,x,x,x,x,x
Cn1nc(C2CC2)cc1NC(=O)C1(C)CCN1C(=O)c1ccccc1CCc1ccccc1 (configuration not stated),8.1,x,-8.0,x,x,-0.9,x,x,x,x,x
COc1ccc(-c2ccc(SC)nn2)cc1,-0.7,94.5*,1.7,100.0*,94.9*,1.6,98.2*,98.9*,102.1*,98.2*,79.5*
O=C1c2ccccc2C(c2nc3ccccc3[nH]2)N1c1ccccn1 (configuration not stated),-85.8,x,10.0,x,x,7.8,x,x,x,x,x
COc1ccc2cc(C[C@@H]3CC[C@@H](CO)O3)ccc2c1,14.0,x,-10.0,2.6,x,4.8,x,x,x,x,x
CCCNC(=O)C1(C)CCCN(Cc2ccc3c(c2)OCO3)C1 (configuration not stated),10.2,x,12.1,x,x,0.7,x,x,x,x,x
CC1(C)c2ssc(=S)c2-c2ccccc2N1C(=O)CSC1=NCCS1,12.0,0.2,14.1,1.3,10.1,2.4,x,x,x,x,x
COC(=O)c1sc2nc3c(cc2c1N)CCCC3,-403.7,56.7*,-8.3,74.9*,20.2,-84.2,5.1,72.1*,91.3*,76.2*,50.9*
Cc1cc(C)n(-c2cc(-n3nc(C)cc3C)ncn2)n1,14.3,-7.3,2.2,-1.9,-21.4,2.1,x,x,x,x,x
O=C(O)COc1ccccc1/C=N/NC(=O)CSc1nnc(SCc2cccc3ccccc23)s1,16.0,27.4,-39.7,0.9,-11.0,1.5,x,x,x,x,x
O=C(Nc1nc2ccccc2[nH]1)c1ccc(OC(F)F)cc1,3.3,89.3*,-0.3,95.9*,94.8*,12.0,81.2*,93.4*,100.9*,94.9*,61.8*
NC(=O)c1c(NC(=O)c2cccs2)sc2c1CCCCCC2,-167.2,-6.6,-8.2,2.6,10.0,-4.8,x,x,x,x,x
CC1=NN(c2nc3ccccc3[nH]2)C(=O)/C1=C/N(C)C,14.9,92.3*,-0.1,95.9*,88.2*,0.8,87.7*,84.1*,98.5*,96.8*,91.3*
COc1ncccc1-c1nnn(-c2ccc(C)cc2)n1,-11.7,69.9*,-4.9,80.0*,78.5*,2.3,78.4*,81.2*,96.3*,82.3*,79.1*
COc1ccc(-c2nc(-c3ccncc3)no2)cc1OC,2.4,13.1,2.2,17.3,27.5,0.0,x,x,x,x,x
SMILES,SENP8 block-1,SENP8 block-2,NRP1-CendR mod,SENP7 inh,SENP6 block,SENP1 inh,SENP8 confirm,SENP6 conf,SENP7 conf,Casp3 select,Luc interf
CCCCCc1ccc(-c2ccc(OC)cc2)nc1,11.5,26.5,7.5,39.1,52.5*,1.1,24.7,31.5,63.7*,34.2,32.3
CC(C)c1ncc(CO)n1Cc1c(Cl)cccc1Cl,10.8,x,0.6,x,x,1.0,x,x,x,x,x
CC(C)(C)C(C(=O)NCc1ccccc1)N1CCN(CCN2CCOCC2)CC1 (configuration not stated),9.2,x,-4.9,x,x,1.1,x,x,x,x,x
CCCCCCOC(=O)c1ccc(OC(=O)c2cccnc2)cc1,6.5,44.4,3.3,-1.5,53.4*,1.4,-0.4,9.6,47.1,13.9,-2.5
N#C/C(=C\c1ccc([N+](=O)[O-])o1)c1nc2ccccc2[nH]1,x,10.7,x,11.1,30.4,x,x,x,x,x,x
O=C(O)COc1ccccc1/C=N/NC(=O)CSc1nnc(SCc2ccc(Cl)cc2)s1,25.6,45.0,-14.8,8.8,65.6*,1.5,35.6,48.9,67.1*,19.3,2.6
COCOCCn1cc(CN2CCS(=O)(=O)N(Cc3ccc(-c4ccc(OC)nc4)cc3)C(C(C)C)C2=O)nn1 (configuration not stated),-7.9,x,-3.3,x,x,-5.0,x,x,x,x,x
Cc1ccc(N=Cc2c(O)c3ccccc3oc2=O)c(C)c1,-152.0,45.6,-13.5,85.8*,42.4,-29.9,53.3*,52.1*,34.9,43.9,1.8
CO/N=C/c1ccc(Sc2ccc(C)cc2)c([N+](=O)[O-])c1,32.5,-4.0,-6.9,1.9,-6.2,1.5,x,x,x,x,x
CCCNC(=O)C1(C)CCN(Cc2csc3ccccc23)C1 (configuration not stated),12.1,x,5.1,x,x,1.3,x,x,x,x,x
O=C1NC(=O)/C(=C\c2ccc(OCc3cccc(C(=O)O)c3)c(Cl)c2)N1,-179.4,90.5*,-0.3,77.4*,95.0*,-0.3,-15.7,92.9*,100.8*,29.8,70.7*
Cc1ccccc1-n1c(SCc2cc(=O)n3ccccc3n2)nc2[nH]ncc2c1=O,-422.0,-6.8,-0.4,-0.1,-14.4,-3.9,x,x,x,x,x
